Activity calls are given as the source filed them. No cut-off for these calls is given here.
Experiments:
[1] = test system: MDA-MB-435; test: Cytotoxicity against human MDA-MB-435 cells after 72 hrs by CellTiter 96 Aqueous One Solution reagent based assay; format: functional, cell-based; conditions: MDA-MB-435, 72 h
[2] = test system: MDA-MB-231; test: Cytotoxicity against human MDA-MB-231 cells after 72 hrs by CellTiter 96 Aqueous One Solution reagent based assay; format: functional, cell-based; conditions: MDA-MB-231, 72 h
[3] = test system: OVCAR-3; test: Cytotoxicity against human OVCAR3 cells after 72 hrs by CellTiter 96 Aqueous One Solution reagent based assay; format: functional, cell-based; conditions: OVCAR-3, 72 h
[4] = test system: HT-29; test: Cytotoxicity against human HT-29 cells after 72 hrs by CellTiter 96 Aqueous One Solution reagent based assay; format: functional, cell-based; conditions: HT-29, 72 h
[5] = Inhibition of porcine cortex Na+/K+-ATPase using ATP as substrate after 15 mins by ADP-Glo Reagent based method; design: species or system Sus scrofa
Summary of the method: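 Enzyme from porcine cerebral cortex in assay buffer, preincubated with compound in DMSO or DMSO alone; ATP added, 15 min reaction. ADP formed was quantified luminescently: 40 min with ADP-Glo reagent, then 60 min with detection reagent (luciferin/luciferase). Concentration-response over a range of concentrations; IC50 derived; triplicate, three independent experiments.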

[6] = test system: NCI-H1299; test: Inhibition of glucose transporter in human NCI-H1299 cells assessed as reduction in [3H]2-deoxy-D-glucose uptake at 30 uM preincubated for 15 mins followed by [3H]2-deoxy-D-glucose addition and measured after 40 mins by liquid scintillation counting method; format: cell-based
Summary of the method: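 H1299 NSCLC cells (maintained in DMEM, 25 mM glucose, 10% FBS) serum-starved 1.5 h in FBS-free DMEM, then 30 min in glucose-free KRP buffer. Compound at 30 μM final, 15 min; uptake started with 37 MBq/L 2-deoxy-D-[3H]glucose plus 1 mM glucose (final), 40 min. Stopped with PBS, lysate radioactivity counted. Vehicle negative control, WZB117 positive control; n = 3, Student's t-test versus vehicle.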

SMILES | IC50 [1] | IC50 [2] | IC50 [3] | IC50 [4] | IC50 [5] | Activity [6]
CC(=O)O[C@H]1[C@@H](OC(C)=O)C[C@H](O[C@H]2[C@@H](O)C[C@H](O[C@H]3[C@@H](O)C[C@H](O[C@H]4CC[C@@]5(C)[C@H](CC[C@@H]6[C@@H]5C[C@@H](OC(C)=O)[C@]5(C)[C@@H](C7=CC(=O)OC7)CC[C@]65O)C4)O[C@@H]3C)O[C@@H]2C)O[C@@H]1C | > 10 µM | > 10 µM | 6.2 µM | > 10 µM | – | –
CC(=O)O[C@H]1[C@@H](OC(C)=O)C[C@H](O[C@H]2[C@@H](OC(C)=O)C[C@H](O[C@H]3[C@@H](OC(C)=O)C[C@H](O[C@H]4CC[C@@]5(C)[C@H](CC[C@@H]6[C@@H]5C[C@@H](OC(C)=O)[C@]5(C)[C@@H](C7=CC(=O)OC7)CC[C@]65O)C4)O[C@@H]3C)O[C@@H]2C)O[C@@H]1C | > 10 µM | > 10 µM | 8.2 µM | > 10 µM | – | –
C[C@H]1O[C@@H](O[C@H]2[C@@H](O)C[C@H](O[C@H]3[C@@H](O)C[C@H](O[C@H]4CC[C@@]5(C)[C@H](CC[C@@H]6[C@@H]5C[C@@H](O)[C@]5(C)[C@H]([C@@H]7CC(=O)O[C@@H]7O)CC[C@]65O)C4)O[C@@H]3C)O[C@@H]2C)C[C@H](O)[C@@H]1O | > 10 µM | > 10 µM | > 10 µM | > 10 µM | 160 µM | –
C[C@H]1O[C@@H](O[C@H]2[C@@H](O)C[C@H](O[C@H]3[C@@H](O)C[C@H](O[C@H]4CC[C@@]5(C)[C@H](CC[C@@H]6[C@@H]5C[C@@H](O)[C@]5(C)[C@@H](C7=CC(=O)OC7)CC[C@]65O)C4)O[C@@H]3C)O[C@@H]2C)C[C@H](O)[C@@H]1O [DIGOXIN] | 0.17 µM | 0.31 µM | – | 0.28 µM | 0.23 µM | inactive
C[C@]12CC[C@H](O)C[C@H]1CC[C@@H]1[C@@H]2C[C@@H](O)[C@]2(C)[C@@H](C3=CC(=O)OC3)CC[C@]12O [DIGOXIGENIN] | 0.9 µM | 3.2 µM | 2.4 µM | 3.6 µM | – | –
C[C@]12[C@H](O)CC3=C(CC[C@@H]4C[C@@H](O)CC[C@]34C)[C@H]1CC[C@@H]2C1=CC(=O)OC1 | > 10 µM | > 10 µM | > 10 µM | > 10 µM | – | –
